# Most compounds without a hit are left out; they make up all but 4.2% or so of the library.
# CHOP inhibitor – inhibitors of CHOP induction in ER stress response; CHO-K1 CHOP-promoter luciferase, tunicamycin-induced, 15-18 h; inhibition, % at 10 µM; actives 3.8% (n = 220,000);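 active = compounds that reduced the stress-induced luciferase reporter signal by more than about 70% of percent inhibition, limit read from the data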;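 note: 0% = tunicamycin plus vehicle and 100% = wells without tunicamycin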
# Hep lipid drop – hepatic lipid droplet formation modulation; AML12 mouse hepatocytes, oleate lipid droplets, BODIPY imaging; inhibition, % at 6.5 µM; actives 0.4% (n = 240,000);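 active = lipid droplet intensity inhibited by at least 50%, with more than 500 cells counted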
#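 Assay system: AML12 mouse liver cells | Compound dosing: One dose, 6.5 µM compound | Read-out basis: Droplet intensity reduction, % inhibition | Measured by: Fluorescence imaging, 20x objective, two fields per well | Schedule: Overnight treatment with compound plus oleate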
# CHOP UPR activ – activators of apoptotic arm of unfolded protein response (CHOP); CHO-CHOP luciferase reporter, UPR activation, luminescence; percent of tunicamycin response over DMSO baseline; activation, % at 10 µM; actives 0.34% (n = 330,000);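 active = at 10 µM dose, activation of 40% or more, normalized to positive control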;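 note: 100% = tunicamycin at 10 µg/mL and 0% = DMSO alone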
#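 Assay system: CHO cells with stable CHOP pathway luciferase reporter; Buffer or medium: F12 plus 10% serum; Times: 16-18 h cell attachment, then 6 h compound exposure, 37 °C; Signal: luciferase luminescence; Read-out basis: percent activation relative to tunicamycin control; Control set: tunicamycin high control, DMSO low control.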
# XBP1 UPR activ – adaptive UPR (XBP1) activation | CHO-XBP1 luciferase reporter, IRE1-XBP1 UPR activation, luminescence; percent of tunicamycin response, DMSO as zero | activation, % at 20 µM | actives 0.33% (n = 330,000) | AID 463104;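 active = versus positive control, 20 µM dose yields 30% or more activation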;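 note: 100% = tunicamycin at 10 µg/mL and 0% = DMSO only wells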
#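 Material: IRE1-XBP1 luciferase reporter CHO line / Quantity: one thousand reporter cells per well / Buffer or medium: F12 with 10% serum / Compound: 20 µM single concentration, DMSO 1% / Times: 6 h treatment, 37 °C / Detection: Steady-Glo luciferase glow luminescence, 10 min after reagent addition / Benchmarks: tunicamycin high, DMSO low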
# TMEM16A inh – inhibitors of mouse TMEM16A calcium-activated chloride channel; normalized B-score (activity score, 25-100; higher = stronger inhibition) at 10 µM; actives 1.2% (n = 310,000); HEK293 TMEM16A/YFP iodide influx fluorescence, ionomycin;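 active = ratio plate-corrected score three or more library SD toward inhibition, starting fluorescence score within five deviations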;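 note: score derived from kinetic fluorescence span divided by baseline fluorescence per well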
# Target sequence (Q8BHY3 whole entry, looked up): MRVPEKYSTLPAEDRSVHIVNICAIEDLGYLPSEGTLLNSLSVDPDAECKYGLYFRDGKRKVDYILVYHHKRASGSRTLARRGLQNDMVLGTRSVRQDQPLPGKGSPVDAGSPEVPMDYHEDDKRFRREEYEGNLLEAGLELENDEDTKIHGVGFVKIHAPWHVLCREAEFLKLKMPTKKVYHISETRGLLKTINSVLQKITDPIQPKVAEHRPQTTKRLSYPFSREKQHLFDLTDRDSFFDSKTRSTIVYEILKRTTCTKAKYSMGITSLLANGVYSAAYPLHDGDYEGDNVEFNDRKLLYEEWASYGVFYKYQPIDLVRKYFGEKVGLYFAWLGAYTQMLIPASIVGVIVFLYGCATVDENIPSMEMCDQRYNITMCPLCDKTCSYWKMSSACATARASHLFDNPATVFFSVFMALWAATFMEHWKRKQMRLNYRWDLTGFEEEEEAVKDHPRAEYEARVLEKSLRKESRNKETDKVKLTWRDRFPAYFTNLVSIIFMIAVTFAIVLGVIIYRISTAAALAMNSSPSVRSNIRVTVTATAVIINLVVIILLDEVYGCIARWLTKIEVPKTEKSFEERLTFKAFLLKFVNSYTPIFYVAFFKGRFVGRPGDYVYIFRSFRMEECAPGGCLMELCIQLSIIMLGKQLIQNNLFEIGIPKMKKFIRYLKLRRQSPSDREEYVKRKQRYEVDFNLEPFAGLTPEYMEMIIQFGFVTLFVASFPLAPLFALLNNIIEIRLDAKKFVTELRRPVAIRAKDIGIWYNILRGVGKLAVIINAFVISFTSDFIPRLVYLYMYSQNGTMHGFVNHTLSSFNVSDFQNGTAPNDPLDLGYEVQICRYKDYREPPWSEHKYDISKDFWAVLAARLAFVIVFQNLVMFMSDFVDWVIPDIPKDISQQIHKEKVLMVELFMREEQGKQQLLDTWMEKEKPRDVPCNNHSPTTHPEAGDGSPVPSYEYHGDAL
# ANO1 activ – activates or potentiates the mouse TMEM16A chloride channel; HEK293 TMEM16A/YFP-H148Q/I152L, iodide quench fluorescence; active compounds read low; B-score at 10 µM; actives 0.3% (n = 340,000);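 active = fluorescence-ratio B-score plate-corrected deviation score at least 3 library SD below zero, with starting fluorescence score within 5 deviations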;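 note: channel opened by trigger with iodide after compound preincubation; score built on the fluorescence ratio of max minus min over baseline; more negative score means more quench and so TMEM16A activation or potentiation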
# Active calls of the source: *; i = inactive; / = not tested or not shown.
SMILES,CHOP inhibitor,Hep lipid drop,CHOP UPR activ,XBP1 UPR activ,TMEM16A inh,ANO1 activ
O=C(CNS(=O)(=O)c1ccc(Br)cc1)N1CCOCC1,-25,/,0,3,i,i
CCOC(=O)C1=C(C)N=c2s/c(=C3\C(=O)Nc4ccccc43)c(=O)n2C1c1ccc2c(c1)OCO2 (centres undefined),55,59*,1,5,i,i
O=C(Nc1ccccc1)/C(=C/c1cccnc1)NC(=O)c1ccccc1,/,-2,-3,-3,i,i
COc1ccc2ccccc2c1-c1sc(Nc2ccccc2)n[n+]1-c1ccc(F)cc1,/,1,2,0,100*,i
O=C(NCCc1ccc(F)cc1)c1ccc2c(=O)n3c(nc2c1)CCC3,/,/,2,0,i,i
COc1ccccc1C(=O)Nc1ccc(Cc2ccncc2)cc1,6,-4,2,-2,i,i
O=C(CCN1C(=O)/C(=C/c2ccccc2)SC1=S)N1CCCCCC1,/,-11,10,0,i,i
C=C1C(=O)O[C@H]2[C@H]1[C@H](OC(=O)/C(C)=C\C)C[C@]1(CO1)[C@@H]1[C@H](OC(C)=O)C=C(C)[C@]21O,/,/,/,/,/,i
O=C(c1ccco1)N1CCN(C(=O)c2cc3ccccc3oc2=O)CC1,/,-6,1,-3,i,i
Cc1nc(C(F)(F)F)nc(Nc2ccc(Br)cc2)c1C#N,82*,17,-1,1,i,i
N#CCc1ccc(NC(=O)CSc2nnc(C3CC3)n2C2CC2)cc1,/,/,2,2,/,i
O=C(O)CSCC(=O)N(Cc1ccccc1)c1nc(-c2ccccc2)c(-c2ccccc2)s1,/,-4,5,-3,100*,i
Cc1ccc(/C=N/NC(=O)C[n+]2ccccc2)s1,-3,0,1,-1,i,i
CCOc1nc(Nc2ccc(OC)c(Cl)c2)nc(N2CCN(c3ccc(OC)cc3)CC2)n1,74*,-24,1,-5,i,i
CCOc1ccc2nc(NS(=O)(=O)c3cccs3)sc2c1,/,-6,3,-4,i,i
NNC(=O)c1ccc(COc2ccc3ccccc3c2)o1,4,-23,5,-5,i,i
Cc1nn(C)c(C)c1Sc1ccc(Br)cc1,32,/,1,-1,25*,i
Cc1nn(CCc2nn[nH]n2)c2nc(-c3ccc(C4CCCCC4)cc3)cc(C(F)(F)F)c12,106*,-17,3,7,100*,i
C=CCc1ccc(OCCCCN2CC(C)OC(C)C2)c(OC)c1 (centres undefined),-30,4,1,-2,i,i
COc1ccc(/C=N/NC(=O)c2[nH]c3ccc(Br)cc3c2-c2ccccc2)c(C(=O)O)c1OC,-26,8,1,2,i,i
Cc1cc(C)cc(NC(=O)Cn2c(=O)oc3cc(S(=O)(=O)N4CC(C)CC(C)C4)ccc32)c1 (centres undefined),83*,/,2,-4,i,i
Cc1c(N=Cc2cccs2)c(=O)n(-c2ccccc2)n1C,8,/,0,4,100*,i
CCOc1ccc(NC(=O)CC(=O)Nc2ccc(OCC)cc2)cc1,/,/,1,0,i,i
CCCC1CCc2c(c3ccccc3[nH]c2=O)O1 (centres undefined),76*,-6,1,4,i,i
Cc1cc(C)c2nc(SCC(=O)NCCC3=CCCCC3)cc(C)c2c1,92*,-38,1,0,i,i
SMILES,CHOP inhibitor,Hep lipid drop,CHOP UPR activ,XBP1 UPR activ,TMEM16A inh,ANO1 activ
CCc1ccc(OCC(O)CN2CCC(CN3C(=O)c4cccc5cccc(c45)C3=O)CC2)cc1 (centres undefined),94*,-23,2,2,i,i
Cc1cc(NC(=O)c2ccc3c(c2)OCCO3)ccc1NC(=O)c1cc2ccccc2o1,24,-1,4,3,i,i
CCN(c1cccc(C)c1)S(=O)(=O)c1cn(CC(=O)OC)c2ccc([N+](=O)[O-])cc12,/,11,1,-7,i,i
O=C(Nc1nc(-c2ccccc2)cs1)c1ccc(N2CCOCC2)c([N+](=O)[O-])c1,79*,20,0,-3,i,i
Nc1cc(SCc2ccc(Cl)cc2Cl)ncn1,/,/,/,/,/,i
O=C(Nc1cccc(C(F)(F)F)c1)c1cc2ncc(Br)cn2n1,79*,8,-1,-3,i,i
Cc1cccc(-c2noc(CN(C(=O)CCc3ccccc3)C(C)C)n2)c1,70*,0,2,0,i,i
O=C(c1cc2sccc2n1Cc1ccccc1)N1CCN(c2nc3ccccc3s2)CC1,71*,/,2,-4,i,i
CC1(C)NC(=O)N(CC(O)COc2ccccc2C(=O)Nc2ccccc2)C1=O (centres undefined),9,3,-1,2,i,i
CC/C(=N/OC(=O)c1cccc(C)c1)C(=O)c1cccs1,75*,1,1,-5,i,i
Cc1ccc(C(C)C)cc1NC(=O)Nc1ccc([N+](=O)[O-])cc1,106*,16,6,3,i,i
CC(C)(C)OC(=O)NC(CNCc1ccccc1)Cc1ccccc1 (centres undefined),/,/,-1,-2,i,i
CN(Cc1ccccc1)C(=O)CN(c1ccc(F)cc1)S(=O)(=O)c1ccc2c(c1)OCCO2,33,-13,-2,0,i,i
CCOC(=O)/C(C#N)=C1\CCCN1CC(N)=S,-1,7,-1,1,i,i
CC(OC(=O)/C=C/c1ccccc1)C(=O)Nc1cccc(C#N)c1 (centres undefined),/,/,0,4,i,i
CC1CCCCC12NC(=O)N(CC(=O)NCCc1ccccc1)C2=O (centres undefined),/,/,-1,-3,/,i
COc1ccc(CNC(=O)COC(=O)C2CCC(C(C)(C)C)CC2)cc1 (centres undefined),90*,-1,-1,-1,i,i
CC(=O)Nc1cccc(-c2csc(Nc3cc(C)ccn3)n2)c1,25,/,1,3,25*,i
COc1ccccc1NS(=O)(=O)c1ccc(C(=O)NCCCN2CCCC2=O)cc1,/,/,-1,-1,/,i
Cc1ccc(N2C(=O)[C@@H]3C(c4cccnc4)=NO[C@@H]3C2=O)c(C)c1,14,21,0,-4,25*,i
COC1=C/C(=C/c2c(N)n3nc(CC(=O)N4CCCC4)sc3nc2=O)C=CC1=O,/,-1,-1,-4,i,-5.7*
CCOc1ccc(NC(=O)C(CC)NC(=O)c2ccccc2CO)cc1 (centres undefined),76*,12,-1,-2,i,i
